Experimental data reported in ChEMBL document CHEMBL1142625, “Antifungal substances against pathogenic fungi, talaroconvolutins, from talaromyces convolutus” (J Nat Prod, 2000).
The source made the active and inactive calls. No cut-off for these calls is given here.

What was measured:
[1] = tested on: Aspergillus fumigatus; assay: Antifungal activity against Aspergillus fumigatus Fresenius 167 assessed as diameter of inhibition zone at 1 ug/disk after 48 to 72 hrs by paper disk assay; type: functional; conditions: for zone of inhibition at 1 µg/disc: read-out: IZ
Outline: (§1)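 Compound was absorbed onto 8 mm paper disks and the disks were placed on assay plates seeded with the test fungus. Plates contained Sabouraud's glucose broth agar and were incubated at 25 °C. After 48–72 h, the diameter of the inhibition zone was recorded in mm.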

[2] = tested on: Aspergillus niger; assay: Antifungal activity against Aspergillus niger Van Tieghem H7160B assessed as diameter of inhibition zone at 1 ug/disk after 48 to 72 hrs by paper disk assay; type: functional; outline: as §1
[3] = tested on: Cryptococcus neoformans; assay: Antifungal activity against Cryptococcus neoformans (Sanfelice) Vuillemin ATCC 90112 assessed as diameter of inhibition zone at 100 ug/disk after 48 to 72 hrs by paper disk assay; type: functional; outline: as §1
[4] = tested on: Cryptococcus neoformans; assay: Antifungal activity against Cryptococcus neoformans (Sanfelice) Vuillemin ATCC 90112 assessed as diameter of inhibition zone at 20 ug/disk after 48 to 72 hrs by paper disk assay; type: functional; outline: as §1
[5] = tested on: Cryptococcus neoformans; assay: Antifungal activity against Cryptococcus neoformans (Sanfelice) Vuillemin ATCC 90112 assessed as diameter of inhibition zone at 5 ug/disk after 48 to 72 hrs by paper disk assay; type: functional; outline: as §1
[6] = tested on: Cryptococcus neoformans; assay: Antifungal activity against Cryptococcus neoformans (Sanfelice) Vuillemin ATCC 90112 assessed as diameter of inhibition zone at 1 ug/disk after 48 to 72 hrs by paper disk assay; type: functional; outline: as §1
[7] = tested on: Cryptococcus neoformans; assay: Antifungal activity against Cryptococcus neoformans (Sanfelice) Vuillemin ATCC 90112 assessed as diameter of inhibition zone upto 100 ug/disk after 48 to 72 hrs by paper disk assay; type: functional, organism-based; outline: as §1
[8] = tested on: Aspergillus fumigatus; assay: Antifungal activity against Aspergillus fumigatus Fresenius 167 assessed as diameter of inhibition zone upto 100 ug/disk after 48 to 72 hrs by paper disk assay; type: functional, organism-based; outline: as §1
[9] = tested on: Aspergillus niger; assay: Antifungal activity against Aspergillus niger Van Tieghem H7160B assessed as diameter of inhibition zone upto 100 ug/disk after 48 to 72 hrs by paper disk assay; type: functional, organism-based; outline: as §1
[10] = tested on: Candida albicans; assay: Antifungal activity against Candida albicans 7N assessed as diameter of inhibition zone upto 100 ug/disk after 48 to 72 hrs by paper disk assay; type: functional, organism-based; outline: as §1
[11] = tested on: Aspergillus fumigatus; assay: Antifungal activity against Aspergillus fumigatus Fresenius 167 assessed as diameter of inhibition zone at 100 ug/disk after 48 to 72 hrs by paper disk assay; type: functional; conditions: for zone of inhibition at 100 µg/disc: Aspergillus fumigatus, read-out: IZ; outline: as §1
[12] = tested on: Aspergillus fumigatus; assay: Antifungal activity against Aspergillus fumigatus Fresenius 167 assessed as diameter of inhibition zone at 20 ug/disk after 48 to 72 hrs by paper disk assay; type: functional; conditions: for zone of inhibition at 20 µg/disc: Aspergillus fumigatus, read-out: IZ; outline: as §1
[13] = tested on: Aspergillus fumigatus; assay: Antifungal activity against Aspergillus fumigatus Fresenius 167 assessed as diameter of inhibition zone at 5 ug/disk after 48 to 72 hrs by paper disk assay; type: functional; conditions: for zone of inhibition at 5 µg/disc: Aspergillus fumigatus, read-out: IZ; outline: as §1
[14] = tested on: Aspergillus niger; assay: Antifungal activity against Aspergillus niger Van Tieghem H7160B assessed as diameter of inhibition zone at 100 ug/disk after 48 to 72 hrs by paper disk assay; type: functional; conditions: for zone of inhibition at 100 µg/disc: Aspergillus niger, Van Tieghem, read-out: IZ; outline: as §1
[15] = tested on: Aspergillus niger; assay: Antifungal activity against Aspergillus niger Van Tieghem H7160B assessed as diameter of inhibition zone at 20 ug/disk after 48 to 72 hrs by paper disk assay; type: functional; conditions: for zone of inhibition at 20 µg/disc: Aspergillus niger, Van Tieghem, read-out: IZ; outline: as §1
[16] = tested on: Aspergillus niger; assay: Antifungal activity against Aspergillus niger Van Tieghem H7160B assessed as diameter of inhibition zone at 5 ug/disk after 48 to 72 hrs by paper disk assay; type: functional; conditions: for zone of inhibition at 5 µg/disc: Aspergillus niger, Van Tieghem, read-out: IZ; outline: as §1
[17] = tested on: Candida albicans; assay: Antifungal activity against Candida albicans 7N assessed as diameter of inhibition zone at 100 ug/disk after 48 to 72 hrs by paper disk assay; type: functional; conditions: for zone of inhibition at 100 µg/disc: Candida albicans, read-out: IZ; outline: as §1
[18] = tested on: Candida albicans; assay: Antifungal activity against Candida albicans 7N assessed as diameter of inhibition zone at 20 ug/disk after 48 to 72 hrs by paper disk assay; type: functional; conditions: for zone of inhibition at 20 µg/disc: Candida albicans, read-out: IZ; outline: as §1
[19] = tested on: Candida albicans; assay: Antifungal activity against Candida albicans 7N assessed as diameter of inhibition zone at 5 ug/disk after 48 to 72 hrs by paper disk assay; type: functional; conditions: for zone of inhibition at 5 µg/disc: Candida albicans, read-out: IZ; outline: as §1
[20] = tested on: Candida albicans; assay: Antifungal activity against Candida albicans 7N assessed as diameter of inhibition zone at 1 ug/disk after 48 to 72 hrs by paper disk assay; type: functional; conditions: for zone of inhibition at 1 µg/disc: Candida albicans, read-out: IZ; outline: as §1

CCC(C)/C=C(\C)[C@H]1C(C)=C[C@@]2(C)C[C@@H](C)CC[C@@H]2[C@H]1C(=O)C1=CC(O)(Cc2ccc(O)cc2)NC1=O (stereo in doubt; 2)
Activity [1]: inactive
Activity [2]: inactive
Activity [3]: inactive
Activity [4]: inactive
Activity [5]: inactive
Activity [6]: inactive
Activity [7]: inactive

CCC(C)/C=C(\C)[C@H]1C(C)=C[C@@]2(C)C[C@@H](C)CC[C@@H]2[C@H]1C(=O)C1=C/C(=C/c2ccc(O)cc2)NC1=O (some centres undefined)
Activity [8]: inactive
Activity [9]: inactive
Activity [10]: inactive
Activity [7]: inactive

CCC(C)/C=C(\C)[C@H]1C(C)=C[C@@]2(C)C[C@@H](C)CC[C@@H]2[C@H]1C(=O)C1=CC(O)(Cc2ccc(O)cc2)NC1=O (stereo in doubt; 2) [TALAROCONVOLUTIN B]
zone of inhibition at 100 µg/disc [11]: 12 mm
zone of inhibition at 20 µg/disc [12]: 11 mm
zone of inhibition at 5 µg/disc [13]: 10 mm
zone of inhibition at 100 µg/disc [14]: 11 mm
zone of inhibition at 20 µg/disc [15]: 10 mm
zone of inhibition at 5 µg/disc [16]: 9 mm
zone of inhibition at 100 µg/disc [17]: 15 mm
zone of inhibition at 20 µg/disc [18]: 14 mm
zone of inhibition at 5 µg/disc [19]: 13 mm
zone of inhibition at 1 µg/disc [20]: 11 mm

CCOC1C(C(=O)[C@H]2[C@@H](/C(C)=C/C(C)CC)C(C)=C[C@@]3(C)C[C@@H](C)CC[C@H]23)C(=O)NC1(O)Cc1ccc(O)cc1 (some centres undefined) [TALAROCONVOLUTIN C]
zone of inhibition at 100 µg/disc [11]: 11 mm
zone of inhibition at 20 µg/disc [12]: 11 mm
Activity [13]: inactive
Activity [1]: inactive
zone of inhibition at 100 µg/disc [14]: 11 mm
zone of inhibition at 20 µg/disc [15]: 10 mm
Activity [16]: inactive
inhibition zone (IZ) [2]: inactive
zone of inhibition at 100 µg/disc [17]: 11 mm
zone of inhibition at 20 µg/disc [18]: 10 mm
Activity [19]: inactive
Activity [20]: inactive
Activity [3]: inactive
Activity [4]: inactive
Activity [5]: inactive
Activity [6]: inactive
Activity [7]: inactive

CCC(C)/C=C(\C)[C@H]1C(C)=C[C@@]2(C)C[C@@H](C)CC[C@@H]2[C@H]1C(=O)C1=CC(O)(Cc2ccc(O)cc2)NC1=O (stereo in doubt; 5)
Activity [3]: inactive
Activity [4]: inactive
Activity [5]: inactive
Activity [6]: inactive

CCC(C)/C=C(\C)[C@H]1C(C)=C[C@@]2(C)C[C@@H](C)CC[C@@H]2[C@H]1C(=O)C1=CC(O)(Cc2ccc(O)cc2)NC1=O (stereo in doubt; 5) [TALAROCONVOLUTIN B]
inhibition zone (IZ) [11]: 17 mm
inhibition zone (IZ) [12]: 15 mm
inhibition zone (IZ) [13]: 14 mm
zone of inhibition at 1 µg/disc [1]: 11 mm
inhibition zone (IZ) [14]: 16 mm
inhibition zone (IZ) [15]: 15 mm
inhibition zone (IZ) [16]: 13 mm
Activity [2]: 11 mm
inhibition zone (IZ) [17]: 20 mm
inhibition zone (IZ) [18]: 18 mm
inhibition zone (IZ) [19]: 17 mm
inhibition zone (IZ) [20]: 15 mm

CCC(C)/C=C(\C)[C@H]1C(C)=C[C@@]2(C)C[C@@H](C)CC[C@@H]2[C@H]1C(=O)C1C(=O)NC2(Cc3ccc(O)cc3)OC(C)(C)OC12 (some centres undefined)
Activity [8]: inactive
Activity [9]: inactive
Activity [10]: inactive
Activity [7]: inactive

C[C@@H]1[C@H](O)[C@@H](C)/C=C/C=C/C=C/C=C/C=C/C=C/C=C/[C@H](O[C@@H]2O[C@H](C)[C@@H](O)[C@H](N)[C@@H]2O)C[C@@H]2O[C@](O)(C[C@@H](O)C[C@@H](O)[C@H](O)CC[C@@H](O)C[C@@H](O)CC(=O)O[C@H]1C)C[C@H](O)[C@H]2C(=O)O [AMPHOTERICIN B]
zone of inhibition at 100 µg/disc [11]: 17 mm
zone of inhibition at 20 µg/disc [12]: 14 mm
zone of inhibition at 5 µg/disc [13]: 12 mm
zone of inhibition at 1 µg/disc [1]: 10 mm
zone of inhibition at 100 µg/disc [14]: 25 mm
zone of inhibition at 20 µg/disc [15]: 24 mm
zone of inhibition at 5 µg/disc [16]: 20 mm
zone of inhibition at 1 µg/disc ([2]; Aspergillus niger, Van Tieghem, read-out: IZ): 16 mm
zone of inhibition at 100 µg/disc [17]: 20 mm
zone of inhibition at 20 µg/disc [18]: 20 mm
zone of inhibition at 5 µg/disc [19]: 18 mm
zone of inhibition at 1 µg/disc [20]: 15 mm
zone of inhibition at 100 µg/disc ([3]; read-out: IZ): 19 mm
zone of inhibition at 20 µg/disc ([4]; read-out: IZ): 16 mm
zone of inhibition at 5 µg/disc ([5]; read-out: IZ): 13 mm
zone of inhibition at 1 µg/disc ([6]; read-out: IZ): 11 mm
